Among all 330,000 compounds or so, about 2,400 (0.73%) were called active. The calls were made as follows: active = inhibition of at least 40% at 20 µM; inactive = the rest. This excerpt belongs to a sample that is enriched for actives.

The record followed here is PubChem BioAssay AID489030 (Sanford-Burnham Center for Chemical Genomics, 2010).

The assay deals with Apoptotic protease-activating factor 1 (Homo sapiens) (UniProt O14727). Description: inhibitors of human Apaf-1 apoptosome, primary screen, biochemical, DEVD-Rh110 fluorescence, uHTS (AID 489030).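 Also: plate controls were DMSO wells for no effect and DEVD-CHO caspase inhibitor wells for full effect.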 The following applies: reconstituted apoptosome caspase-3 activity, at 20 µM, hits give high values. In a few lines: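 System: reconstituted apoptosome with Apaf-1, cytochrome c, caspase-9, procaspase-3, dATP; Signal: Rh110 fluorescence intensity; Schedule: 30 min compound preincubation, 50 min activation, room temperature; Reagent: cytochrome c trigger plus (Z-DEVD)2-Rh110 caspase-3 substrate.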
Sequence of Apoptotic protease-activating factor 1 (Homo sapiens) (O14727 whole entry, looked up): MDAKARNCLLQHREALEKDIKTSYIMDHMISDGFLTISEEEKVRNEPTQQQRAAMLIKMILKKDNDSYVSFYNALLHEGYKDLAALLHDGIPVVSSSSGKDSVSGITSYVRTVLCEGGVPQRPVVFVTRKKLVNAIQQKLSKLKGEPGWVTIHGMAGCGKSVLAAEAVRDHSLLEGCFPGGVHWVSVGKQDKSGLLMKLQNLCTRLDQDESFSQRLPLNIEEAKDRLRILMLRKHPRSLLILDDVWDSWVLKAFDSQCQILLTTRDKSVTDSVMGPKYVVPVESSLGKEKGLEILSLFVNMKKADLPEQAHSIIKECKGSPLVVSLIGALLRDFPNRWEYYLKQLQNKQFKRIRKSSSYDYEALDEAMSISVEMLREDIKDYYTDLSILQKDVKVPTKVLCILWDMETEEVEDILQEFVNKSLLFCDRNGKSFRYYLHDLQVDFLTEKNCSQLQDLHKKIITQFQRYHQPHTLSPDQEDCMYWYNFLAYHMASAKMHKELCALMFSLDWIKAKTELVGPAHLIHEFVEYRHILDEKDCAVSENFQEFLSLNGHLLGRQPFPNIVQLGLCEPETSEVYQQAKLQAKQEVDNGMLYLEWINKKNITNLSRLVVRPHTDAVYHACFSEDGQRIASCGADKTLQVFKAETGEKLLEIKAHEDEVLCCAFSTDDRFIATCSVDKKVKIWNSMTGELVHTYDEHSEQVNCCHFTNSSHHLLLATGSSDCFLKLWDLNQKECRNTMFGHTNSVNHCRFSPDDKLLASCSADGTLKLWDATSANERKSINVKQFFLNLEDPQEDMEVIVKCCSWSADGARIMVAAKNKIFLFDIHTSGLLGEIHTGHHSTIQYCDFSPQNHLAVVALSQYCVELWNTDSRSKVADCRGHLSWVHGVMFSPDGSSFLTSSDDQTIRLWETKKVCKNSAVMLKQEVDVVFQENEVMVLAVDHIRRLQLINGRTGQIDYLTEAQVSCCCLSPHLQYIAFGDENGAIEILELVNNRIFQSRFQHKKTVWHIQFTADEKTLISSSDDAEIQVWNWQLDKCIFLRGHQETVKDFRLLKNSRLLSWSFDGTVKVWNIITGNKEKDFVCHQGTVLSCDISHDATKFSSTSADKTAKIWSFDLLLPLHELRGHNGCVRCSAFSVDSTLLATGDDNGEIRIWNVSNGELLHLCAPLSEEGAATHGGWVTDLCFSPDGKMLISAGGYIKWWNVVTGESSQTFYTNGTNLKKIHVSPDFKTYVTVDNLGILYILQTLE
Consider `C/C(=N\NC(=O)CSc1nc2ccccc2c(=O)n1-c1ccccc1C)c1cccs1`, for which the inhibition was 19.1% (inactive).

`COc1ccc(-n2nc(C(=O)Nc3cc(OC)c(OC)c(OC)c3)c3ccccc3c2=O)c(OC)c1`: the inhibition is 28.5% (inactive). For the compound `COc1ccccc1CNC(=O)[C@@H]1CCCN1C(=O)[C@@H]1Cc2ccccc2CN1C(=O)OC(C)(C)C`, the inhibition is 11% (inactive).

In the case of `Cc1cc(C)c(NC(=O)C[N+](C)(C)CC(O)COc2cccc3ccccc23)c(C)c1` (stereo not drawn), the inhibition was 12.4% (inactive). Turning to `CCCC(NS(=O)(=O)c1ccc(OC)cc1)C(=O)O` (stereo not drawn), the inhibition is -6.54% (inactive). For `CC(C)Cn1c(N)c(C(=O)NCc2cccs2)c2nc3ccccc3nc21`, the inhibition was 63.4% (active). Regarding `CCn1cc(CN2CCC(C(=O)Nc3cccc(-c4cccc(Cl)c4)c3)CC2)cn1`, the inhibition is 33.8% (inactive). `COc1cc2ccccc2cc1C(=O)N1CCOCC1`: the inhibition was -7.91% (inactive). Regarding `C#CCOCCOCCOCCNc1nc(N2CCN(C(=O)[C@H](CCCCN)n3cc(CCC(=O)O)nn3)CC2)nc(N2CCN(C(=O)[C@H](CCCCN)n3cc(CC(C)O)nn3)CC2)n1` (stereo partly drawn), the inhibition was -2.94% (inactive).

With `C=CC[C@@H](CC(=O)N[C@H](CO)Cc1ccccc1)C(=O)N[C@H](C)COC(=O)[C@@H](CC=C)Cc1ccc(F)cc1`, the inhibition was 23% (inactive).

As to `NC(=O)c1ccc(-c2csnn2)cc1`, the inhibition is -3.94% (inactive). For the compound `CC1CCN(C(=O)COC(=O)c2cc(S(=O)(=O)N3CCOCC3)ccc2Cl)CC1`, the inhibition was 3.82% (inactive). On to `COC(=O)c1ccc(S(=O)(=O)N2CCC(c3nc4ccccc4o3)CC2)cc1`, for which the inhibition is -25.7% (inactive).

With `CCCCn1c(N)c(N(CCC(C)C)C(=O)c2ccc([N+](=O)[O-])o2)c(=O)[nH]c1=O`, the inhibition was 5.92% (inactive). Take `C=CCn1c(C(C)NC(=O)CC)nc2ccccc21` (stereo not drawn): the inhibition was -0.828% (inactive). Then `CCn1c(CN2C(=O)CSc3ccccc32)n[nH]c1=S`, with -18.9% (inactive); and `Cc1ccc(S(=O)(=O)C(C#N)c2nc3ccccc3nc2N2CCCC2)cc1C` (stereo not drawn), with 60% (active). In the case of `CCOc1c(Br)cc(/C=C2\C(=O)N(CCC#N)N=C2C)cc1OC`, the inhibition is 75.9% (active).

Take `CCCS(=O)(=O)C(=C1Nc2ccccc2N1)S(=O)(=O)CCC`: the inhibition is 8.61% (inactive). Then `COc1ccccc1-c1sc2ccccc2c1-c1ccc(Br)nc1`, with 14.2% (inactive); and `COC(=O)C[n+]1cccc2ccccc21`, with -1.6% (inactive); and `CCCCOc1ccc(NC(=O)CSCC(=O)OCC)cc1`, with -4.3% (inactive). On to `COc1ccc(/C=C2/C(=O)N(c3ccccc3)N=C2C)c(OC)c1`, for which the inhibition is 80.1% (active). Then `N#CCc1c(C#N)c(N)nc(N2CCCC2)c1C#N`, with -2.29% (inactive).

As to `Nc1nc(NCC(=O)O)nc(N2CCCCCC2)c1[N+](=O)[O-]`, the inhibition is -0.54% (inactive). Take `CCCCCCCCCCOC(=O)Cn1c(COc2cccc(OC)c2)[n+](C)c2ccccc21`: the inhibition was 65.3% (active).

Regarding `COc1ccc(N2CCN(CCNC(=O)c3nnc(Cc4c(F)cccc4Cl)o3)CC2)cc1`, the inhibition is -8.42% (inactive). With `COC(=O)c1ccc(NC(=O)c2cc3c(CO)cnc(C)c3oc2=Nc2cccc(C(N)=O)c2)cc1`, the inhibition is -28.9% (inactive).
